The source made the active and inactive calls. No cut-off for these calls is given here.
Tests used:
[1] = molecular target: Serine/threonine-protein kinase B-raf (Homo sapiens, UniProt P15056, V600E); test: Inhibition of BRAF V600E mutant (unknown origin) after 1 to 1.5 hrs by FRET-based Z'-Lyte assay
Outline: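 Z′-Lyte FRET cascade assay in 10 μL. Incubated 1 h at room temperature, then development reagent 1 h, then stop reagent. Controls: phospho-peptide, no ATP, and 4% DMSO solution. Means of 2 independent experiments.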

SK-MEL-28 = test: cells; type: functional, cell-based; details: Homo sapiens, SK-MEL-28, 68 h
cells = type: functional; details: Homo sapiens, 68 h
[2] = molecular target: T1, Epidermal growth factor receptor (Homo sapiens, UniProt P00533); test: Inhibition of EGFR (unknown origin) after 1 to 1.5 hrs by FRET-based Z'-Lyte assay
[3] = molecular target: T1, Epidermal growth factor receptor; test: Inhibition of EGFR phosphorylation at Tyr1068 in human HT-29 cells after 2 hrs by Western blotting analysis; type: cell-based
Outline: (§1)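 1 × 10⁶ cells seeded overnight in 6-cm dishes, then treated 2 h with 3, 1 or 0.3 μM in fresh medium; 1‰ DMSO as control. RIPA lysates, protein quantified by BCA, equal loads run on PVDF blots. Blocked 1 h at room temperature, then probed for EGFR, phospho-EGFR (Tyr1068), ERK, phospho-ERK (T202/Y204) and GAPDH.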

[4] = molecular target: Receptor tyrosine-protein kinase erbB-4 (Homo sapiens) (UniProt Q15303); test: Inhibition of ERBB4 (unknown origin) at 1 uM by KINOMEscan assay
Outline: (§2)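 KINOMEscan binding screen across a panel of 456 kinases (including 395 distinct wild-type kinases), with test compound at 1.0 μM.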

[5] = molecular target: T1, Epidermal growth factor receptor; test: Inhibition of EGFR phosphorylation at Tyr1068 in human WiDr cells after 2 hrs by Western blotting analysis; type: cell-based; outline: as §1
[6] = molecular target: T1, Epidermal growth factor receptor; test: Inhibition of EGFR phosphorylation at Tyr1068 in human A375 cells after 2 hrs by Western blotting analysis; type: cell-based; details: A-375; outline: as §1
[7] = molecular target: Receptor tyrosine-protein kinase erbB-2 (Homo sapiens) (UniProt P04626); test: Inhibition of ERBB2 (unknown origin) at 1 uM by KINOMEscan assay; outline: as §2
HT-29 [8] = test: Inhibition of MAPK-mediated ERK phosphorylation at Thr202/Tyr204 in human HT-29 cells after 2 hrs by Western blotting analysis; type: cell-based; outline: as §1
Homo sapiens [9] = species on record: Homo sapiens; test: Inhibition of MAPK-mediated ERK phosphorylation at Thr202/Tyr204 in human SK-MEL-28-PR30 cells after 2 hrs by Western blotting analysis; type: cell-based; outline: as §1
Homo sapiens [10] = species on record: Homo sapiens; test: Effect on total ERK protein level in human SK-MEL-28-PR30 cells after 2 hrs by Western blotting analysis; type: functional, cell-based; outline: as §1
Homo sapiens [11] = species on record: Homo sapiens; test: Inhibition of MAPK-mediated ERK phosphorylation at Thr202/Tyr204 in human SK-MEL-28-PR30 cells at 1 uM after 48 hrs by Western blotting analysis; type: cell-based
Outline: (§3)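 Time-course western blot with treatment at 1.0 μM. SK-MEL-28-PR30 or WiDr cells exposed for 2, 24 and 48 h. RIPA lysates quantified by BCA, equal protein blotted on PVDF, and probed for phospho-ERK (T202/Y204), total ERK and GAPDH.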

COLO 205 = test: Antiproliferative activity against human COLO205 cells harboring BRAF V600E mutant and EGFR after 68 hrs by MTS assay; type: functional, cell-based; details: COLO 205, 68 h
[12] = molecular target: Platelet-derived growth factor receptor beta (Homo sapiens) (UniProt P09619); test: Inhibition of PDGFRbeta (unknown origin) at 1 uM by KINOMEscan assay; outline: as §2
Homo sapiens [13] = species on record: Homo sapiens; test: Effect on total EGFR protein level in human SK-MEL-28-PR30 cells after 2 hrs by Western blotting analysis; type: functional, cell-based; outline: as §1
WiDr [14] = test: Inhibition of MAPK-mediated ERK phosphorylation at Thr202/Tyr204 in human WiDr cells after 2 hrs by Western blotting analysis; type: cell-based; outline: as §1
LoVo = test: Antiproliferative activity against human LoVo cells harboring wild-type BRAF after 68 hrs by […]; type: functional, cell-based
[15] = molecular target: T1, Epidermal growth factor receptor; test: Inhibition of EGFR phosphorylation at Tyr1068 in human SK-MEL-28-PR30 cells after 2 hrs by Western blotting analysis; type: cell-based; outline: as §1
A-375 = test: Inhibition of MAPK-mediated ERK phosphorylation at Thr202/Tyr204 in human A375 cells after 2 hrs by Western blotting analysis; type: cell-based; outline: as §1
HT-29 [16] = test: Antiproliferative activity against human HT-29 cells harboring BRAF V600E mutant and EGFR after 68 hrs […]; type: functional, cell-based; details: HT-29, 68 h
HCT-116 = test: Antiproliferative activity against human HCT116 cells harboring wild-type BRAF and EGFR after 68 hrs […]; type: functional, cell-based; details: HCT-116, 68 h
WiDr [17] = test: Antiproliferative activity against human WiDr cells harboring BRAF V600E mutant and EGFR after 68 hrs […]; type: functional, cell-based
WiDr [18] = test: Inhibition of MAPK-mediated ERK phosphorylation at Thr202/Tyr204 in human WiDr cells at 1 uM after 2 to 48 hrs by Western blotting analysis; type: cell-based; outline: as §3
Homo sapiens [19] = species on record: Homo sapiens; test: Inhibition of MAPK-mediated ERK phosphorylation at Thr202/Tyr204 in human SK-MEL-28-PR30 cells at 1 uM after 24 hrs by Western blotting analysis; type: cell-based; outline: as §3

Sequence of Serine/threonine-protein kinase B-raf (P15056 2-766 V600E limits assumed): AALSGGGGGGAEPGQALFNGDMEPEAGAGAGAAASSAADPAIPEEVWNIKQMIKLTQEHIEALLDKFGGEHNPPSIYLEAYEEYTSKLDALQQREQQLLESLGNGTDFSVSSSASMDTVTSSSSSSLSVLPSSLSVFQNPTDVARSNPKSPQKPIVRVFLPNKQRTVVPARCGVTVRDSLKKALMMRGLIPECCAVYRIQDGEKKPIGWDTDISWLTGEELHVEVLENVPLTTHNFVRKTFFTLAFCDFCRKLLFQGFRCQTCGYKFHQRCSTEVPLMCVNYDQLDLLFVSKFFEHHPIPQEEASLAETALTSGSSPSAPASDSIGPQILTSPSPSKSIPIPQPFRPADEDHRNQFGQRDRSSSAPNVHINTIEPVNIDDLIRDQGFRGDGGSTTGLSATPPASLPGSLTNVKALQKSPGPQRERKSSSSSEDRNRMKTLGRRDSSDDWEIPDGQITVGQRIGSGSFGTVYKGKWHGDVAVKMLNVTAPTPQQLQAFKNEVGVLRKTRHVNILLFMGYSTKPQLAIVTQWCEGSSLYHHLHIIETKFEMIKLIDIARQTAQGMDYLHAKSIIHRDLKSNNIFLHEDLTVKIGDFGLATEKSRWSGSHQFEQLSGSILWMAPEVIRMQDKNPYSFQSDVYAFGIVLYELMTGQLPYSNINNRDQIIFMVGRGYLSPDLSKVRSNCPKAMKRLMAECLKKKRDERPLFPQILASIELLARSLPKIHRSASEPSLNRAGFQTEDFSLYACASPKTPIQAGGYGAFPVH
T1 sequence (P00533 whole entry): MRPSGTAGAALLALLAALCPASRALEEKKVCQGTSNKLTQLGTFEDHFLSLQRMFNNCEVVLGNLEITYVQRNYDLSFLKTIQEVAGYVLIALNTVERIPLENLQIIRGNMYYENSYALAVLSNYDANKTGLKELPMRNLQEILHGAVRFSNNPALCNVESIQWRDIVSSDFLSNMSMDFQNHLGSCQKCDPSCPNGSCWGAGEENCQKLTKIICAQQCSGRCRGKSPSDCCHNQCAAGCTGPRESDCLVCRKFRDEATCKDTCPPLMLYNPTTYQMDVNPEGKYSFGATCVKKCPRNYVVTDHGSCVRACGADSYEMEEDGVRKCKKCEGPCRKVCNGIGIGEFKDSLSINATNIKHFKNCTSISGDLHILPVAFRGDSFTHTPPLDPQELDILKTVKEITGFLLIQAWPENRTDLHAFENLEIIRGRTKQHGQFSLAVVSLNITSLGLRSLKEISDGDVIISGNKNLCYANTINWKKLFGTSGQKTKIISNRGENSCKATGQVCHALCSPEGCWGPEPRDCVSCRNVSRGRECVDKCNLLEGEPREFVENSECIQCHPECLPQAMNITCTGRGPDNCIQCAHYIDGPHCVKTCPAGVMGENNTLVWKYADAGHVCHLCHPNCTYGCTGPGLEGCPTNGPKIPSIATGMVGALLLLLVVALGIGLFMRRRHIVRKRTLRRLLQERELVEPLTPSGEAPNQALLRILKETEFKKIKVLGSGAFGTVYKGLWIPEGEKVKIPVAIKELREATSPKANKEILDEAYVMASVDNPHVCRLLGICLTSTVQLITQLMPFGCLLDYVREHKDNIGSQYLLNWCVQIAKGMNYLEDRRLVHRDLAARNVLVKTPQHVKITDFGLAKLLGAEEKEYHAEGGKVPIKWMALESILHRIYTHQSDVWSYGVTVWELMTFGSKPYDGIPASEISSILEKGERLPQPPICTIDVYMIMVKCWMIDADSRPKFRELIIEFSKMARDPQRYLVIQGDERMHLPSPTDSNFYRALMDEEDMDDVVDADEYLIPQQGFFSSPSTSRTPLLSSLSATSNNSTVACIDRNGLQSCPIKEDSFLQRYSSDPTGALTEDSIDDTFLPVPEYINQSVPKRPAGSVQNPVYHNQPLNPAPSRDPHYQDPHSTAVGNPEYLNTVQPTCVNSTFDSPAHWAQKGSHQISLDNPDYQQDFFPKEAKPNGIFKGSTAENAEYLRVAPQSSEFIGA
Sequence of Platelet-derived growth factor receptor beta (Homo sapiens) (P09619 whole entry): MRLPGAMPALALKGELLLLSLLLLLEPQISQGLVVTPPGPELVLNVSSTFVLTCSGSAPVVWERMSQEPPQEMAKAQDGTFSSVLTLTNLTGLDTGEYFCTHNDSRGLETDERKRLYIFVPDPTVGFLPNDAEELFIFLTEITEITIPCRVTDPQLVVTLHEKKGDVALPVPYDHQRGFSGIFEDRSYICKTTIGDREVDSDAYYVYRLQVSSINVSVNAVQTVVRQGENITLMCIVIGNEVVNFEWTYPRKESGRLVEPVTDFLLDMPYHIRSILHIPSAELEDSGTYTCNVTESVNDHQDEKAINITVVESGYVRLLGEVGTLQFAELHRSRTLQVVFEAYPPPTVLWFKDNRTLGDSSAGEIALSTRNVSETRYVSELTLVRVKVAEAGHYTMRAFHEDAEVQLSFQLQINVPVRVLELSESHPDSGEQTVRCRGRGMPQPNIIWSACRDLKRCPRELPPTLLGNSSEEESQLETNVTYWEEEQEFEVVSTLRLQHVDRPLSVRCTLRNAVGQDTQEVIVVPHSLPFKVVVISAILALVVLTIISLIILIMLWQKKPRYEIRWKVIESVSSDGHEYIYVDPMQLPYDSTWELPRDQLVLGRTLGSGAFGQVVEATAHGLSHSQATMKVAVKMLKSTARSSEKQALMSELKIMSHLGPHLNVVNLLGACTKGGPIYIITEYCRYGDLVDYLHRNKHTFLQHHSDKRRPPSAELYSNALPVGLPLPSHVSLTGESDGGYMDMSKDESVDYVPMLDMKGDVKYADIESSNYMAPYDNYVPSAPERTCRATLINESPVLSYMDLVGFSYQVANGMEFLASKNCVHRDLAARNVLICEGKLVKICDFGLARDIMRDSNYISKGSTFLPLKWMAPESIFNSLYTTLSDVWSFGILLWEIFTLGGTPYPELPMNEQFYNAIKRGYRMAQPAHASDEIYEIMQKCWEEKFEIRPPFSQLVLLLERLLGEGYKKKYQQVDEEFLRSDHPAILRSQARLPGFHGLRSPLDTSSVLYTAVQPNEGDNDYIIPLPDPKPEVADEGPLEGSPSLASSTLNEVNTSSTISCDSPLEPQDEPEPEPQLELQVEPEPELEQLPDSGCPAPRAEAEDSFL
Sequence of Receptor tyrosine-protein kinase erbB-4 (Homo sapiens) (Q15303 whole entry): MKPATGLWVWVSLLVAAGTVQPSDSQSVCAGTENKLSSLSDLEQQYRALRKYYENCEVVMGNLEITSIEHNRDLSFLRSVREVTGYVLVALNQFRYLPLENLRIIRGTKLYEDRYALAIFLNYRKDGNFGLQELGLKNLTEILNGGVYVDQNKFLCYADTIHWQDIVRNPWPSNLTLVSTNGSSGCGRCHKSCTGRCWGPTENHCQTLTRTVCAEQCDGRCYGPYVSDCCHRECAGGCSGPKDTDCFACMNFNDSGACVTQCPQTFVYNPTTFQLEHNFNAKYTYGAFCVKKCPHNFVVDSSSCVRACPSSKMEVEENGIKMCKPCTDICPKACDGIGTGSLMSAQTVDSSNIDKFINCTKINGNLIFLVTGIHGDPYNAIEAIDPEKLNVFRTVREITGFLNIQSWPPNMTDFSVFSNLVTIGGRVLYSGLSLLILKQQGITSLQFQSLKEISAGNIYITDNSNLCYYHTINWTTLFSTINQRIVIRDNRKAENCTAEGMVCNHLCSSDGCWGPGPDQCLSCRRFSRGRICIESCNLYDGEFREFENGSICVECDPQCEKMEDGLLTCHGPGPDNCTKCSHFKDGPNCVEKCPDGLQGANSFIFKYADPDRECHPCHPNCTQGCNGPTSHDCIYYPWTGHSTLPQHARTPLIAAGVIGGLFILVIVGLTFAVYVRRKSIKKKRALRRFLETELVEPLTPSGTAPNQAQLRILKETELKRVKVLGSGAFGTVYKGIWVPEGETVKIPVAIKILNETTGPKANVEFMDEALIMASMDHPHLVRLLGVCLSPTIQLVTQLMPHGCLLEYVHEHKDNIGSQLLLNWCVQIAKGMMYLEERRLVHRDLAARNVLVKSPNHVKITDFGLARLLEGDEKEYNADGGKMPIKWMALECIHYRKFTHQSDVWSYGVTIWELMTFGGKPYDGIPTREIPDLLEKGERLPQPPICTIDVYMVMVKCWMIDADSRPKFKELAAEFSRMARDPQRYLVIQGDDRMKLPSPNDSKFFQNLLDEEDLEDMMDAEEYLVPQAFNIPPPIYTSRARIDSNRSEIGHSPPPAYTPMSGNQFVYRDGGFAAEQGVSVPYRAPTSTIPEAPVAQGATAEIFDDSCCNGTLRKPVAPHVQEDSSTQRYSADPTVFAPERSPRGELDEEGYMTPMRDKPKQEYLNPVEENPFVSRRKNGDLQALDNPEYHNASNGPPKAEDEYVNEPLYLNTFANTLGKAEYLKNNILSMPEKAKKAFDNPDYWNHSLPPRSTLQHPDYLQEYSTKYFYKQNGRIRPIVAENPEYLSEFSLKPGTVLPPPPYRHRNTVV

| Compound | IC50 [1] | IC50 (SK-MEL-28) | IC50 (cells) | IC50 [2] | other results |
| --- | --- | --- | --- | --- | --- |
| Cc1ccc(C(=O)Nc2ccc(CN3CCN(C)CC3)c(C(F)(F)F)c2)cc1NC(=O)c1ccccn1 | 573 nM | > 20000 nM | 10700 nM | – | – |
| Cc1ccc(C(=O)Nc2ccc(CN3CCN(C)CC3)c(C(F)(F)F)c2)cc1NC(=O)c1ccc2[nH]ccc2c1 | 220 nM | 4430 nM | 3040 nM | > 10000 nM | – |
| Cc1ccc(C(=O)Nc2ccc(CN3CCN(C)CC3)c(C(F)(F)F)c2)cc1NC(=O)c1cccnc1 | 551 nM | 14000 nM | > 20000 nM | 550 nM | – |
| Cc1ccc(C(=O)Nc2ccc(CN3CCN(C)CC3)c(C(F)(F)F)c2)cc1NC(=O)c1cncnc1 | 670 nM | > 20000 nM | > 20000 nM | 1920 nM | – |
| Cc1ccc(C(=O)Nc2ccc(CN3CCN(C)CC3)c(C(F)(F)F)c2)cc1NC(=O)c1cnc(NC2CCCCC2)nc1 | 37 nM | 2380 nM | 2730 nM | 47 nM | – |
| Cc1ccc(C(=O)Nc2ccc(CN3CCN(C)CC3)c(C(F)(F)F)c2)cc1NC(=O)c1cnccn1 | 280 nM | > 20000 nM | > 20000 nM | 3900 nM | – |
| Cc1ccc(C(=O)Nc2ccc(CN3CCN(C)CC3)c(C(F)(F)F)c2)cc1NC(=O)c1ccc(O)nc1 | > 10000 nM | > 20000 nM | > 20000 nM | 1330 nM | – |
| CC(C)c1ccc(C(=O)Nc2ccc(CN3CCN(C)CC3)c(C(F)(F)F)c2)cc1NC(=O)c1cnc2[nH]ccc2c1 | 290 nM | 2270 nM | 1900 nM | 160 nM | – |
| Cc1ccc(C(=O)Nc2ccc(CN3CCN(C)CC3)c(C(F)(F)F)c2)cc1NC(=O)c1ccncc1 | 110 nM | > 20000 nM | > 20000 nM | > 10000 nM | – |
| Cc1ccc(C(=O)Nc2ccc(CN3CCN(C)CC3)c(C(F)(F)F)c2)cc1NC(=O)c1cnc(NC2CC2)nc1 | 390 nM | 2960 nM | 1440 nM | 44 nM | – |
| Cc1ccc(C(=O)Nc2ccc(CN3CCN(C)CC3)c(C(F)(F)F)c2)cc1NC(=O)c1cnc(N(C)C)nc1 | 300 nM | 6960 nM | 2490 nM | 5540 nM | – |
| Cc1ccc(C(=O)Nc2ccc(CN3CCN(C)CC3)c(C(F)(F)F)c2)cc1NC(=O)c1ccccc1 | 240 nM | 6910 nM | 5030 nM | > 10000 nM | – |
| CNc1ncc(C(=O)Nc2cc(C(=O)Nc3ccc(CN4CCN(C)CC4)c(C(F)(F)F)c3)ccc2C)cn1 | 290 nM | > 20000 nM | 2750 nM | 120 nM | – |

Now those with a lower IC50 (SK-MEL-28), led by results:

| IC50 [1] | IC50 (SK-MEL-28) | IC50 (cells) | IC50 [2] | Compound | other results |
| --- | --- | --- | --- | --- | --- |
| 340 nM | 1730 nM | 860 nM | 43 nM | Cc1ccc(C(=O)Nc2ccc(CN3CCN(C)CC3)c(C(F)(F)F)c2)cc1NC(=O)c1cnc(NC(C)C)nc1 | – |
| 51 nM | 130 nM | 450 nM | 8 nM | Cc1ccc(C(=O)Nc2ccc(CN3CCN(C)CC3)c(C(F)(F)F)c2)cc1NC(=O)c1cnc2[nH]ccc2c1 | inhibition [3]: Dose-dependent effect; inhibition [4]: Active; inhibition [5]: Dose-dependent effect; inhibition [6]: Dose-dependent effect; inhibition [7]: Active; inhibition (HT-29 [8]): Dose-dependent effect; inhibition (Homo sapiens [9]): Dose-dependent effect; inhibition (Homo sapiens [10]): Dose-dependent effect; inhibition (Homo sapiens [11]): Active; IC50 (COLO 205): 220 nM; inhibition [12]: Active; inhibition (Homo sapiens [13]): Dose-dependent effect; inhibition (WiDr [14]): Dose-dependent effect; IC50 (LoVo): 170 nM; inhibition [15]: Dose-dependent effect; inhibition (A-375): Dose-dependent effect; IC50 (HT-29 [16]): 480 nM; IC50 (HCT-116): 1330 nM; IC50 (WiDr [17]): 670 nM; inhibition (WiDr [18]): Active |
| 210 nM | 1700 nM | 900 nM | 6 nM | Cc1ccc(C(=O)Nc2ccc(CN3CCN(C)CC3)c(C(F)(F)F)c2)cc1NC(=O)c1cnc(Nc2ccccc2)nc1 | – |
| 360 nM | 910 nM | 490 nM | 99 nM | CCc1ccc(C(=O)Nc2ccc(CN3CCN(C)CC3)c(C(F)(F)F)c2)cc1NC(=O)c1cnc2[nH]ccc2c1 | – |
| 510 nM | 1090 nM | 2400 nM | 130 nM | CCNc1ncc(C(=O)Nc2cc(C(=O)Nc3ccc(CN4CCN(C)CC4)c(C(F)(F)F)c3)ccc2C)cn1 | – |
| – | 480 nM | > 20000 nM | – | CCCS(=O)(=O)Nc1ccc(F)c(C(=O)c2c[nH]c3ncc(-c4ccc(Cl)cc4)cc23)c1F [VEMURAFENIB] | inhibition (Homo sapiens [11]): inactive; inhibition (Homo sapiens [19]): inactive |
| 230 nM | 2040 nM | 1240 nM | 33 nM | Cc1ccc(C(=O)Nc2ccc(CN3CCN(C)CC3)c(C(F)(F)F)c2)cc1NC(=O)c1cnc(NC2CCCC2)nc1 | – |
| 48 nM | 1070 nM | 1730 nM | 680 nM | CN1CCN(Cc2ccc(NC(=O)c3cccc(NC(=O)c4cnc5[nH]ccc5c4)c3)cc2C(F)(F)F)CC1 | – |
| 48 nM | 540 nM | 780 nM | 30 nM | Cc1ccc(C(=O)Nc2ccc(CN3CCN(C)CC3)c(C(F)(F)F)c2)cc1NC(=O)c1cnc2[nH]ncc2c1 | IC50 (COLO 205): 360 nM; IC50 (LoVo): 480 nM; IC50 (HT-29 [16]): 780 nM; IC50 (HCT-116): 1380 nM; IC50 (WiDr [17]): 1350 nM |
| 410 nM | 1840 nM | 1890 nM | 43 nM | Cc1ccc(C(=O)Nc2ccc(CN3CCN(C)CC3)c(C(F)(F)F)c2)cc1NC(=O)c1cnc(N)nc1 | – |
